Data from ChEMBL document CHEMBL4265950, “Discovery of furyl/thienyl β-carboline derivatives as potent and selective PDE5 inhibitors with excellent vasorelaxant effect” (Eur J Med Chem, 2018).

Tests used:
[1] = target: cGMP-specific 3',5'-cyclic phosphodiesterase (Rattus norvegicus) (UniProt O54735); test: (§1) Inhibition of PDE5 in Wistar rat mesentric arteries assessed as inhibition of phenylephrine-induced contraction by measuring increase in acetylcholine-induced vasorelaxation by pressure myographic method
In short: (§2)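 Third-order rat mesenteric arteries (110–150 µm), 3–4 mm unbranched segments, cannulated in PSS (pH 7.4, 95% O2/5% CO2). Equilibrated 35 min while pressure was stepped 10→60 mmHg. Checked with 120 mM KCl and acetylcholine, then constricted with 20 µM phenylephrine (norepinephrine in text) and given compounds cumulatively. Ca²⁺-free PSS set maximal dilation. Outer diameter recorded as % relaxation; EC50 from normalized nonlinear fit.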

[2] = target: cGMP-specific 3',5'-cyclic phosphodiesterase (Rattus norvegicus, UniProt O54735); test: as §1; in short: as §2
[3] = target: cGMP-inhibited 3',5'-cyclic phosphodiesterase 3B (Homo sapiens, UniProt Q13370); test: Inhibition of recombinant human N-terminal GST-tagged PDE3B (592 to end residues) expressed in baculovirus infected sf9 cells using FAM-cyclic-3',5-AMP as substrate after 1 hr by fluorescence polarization assay
In short: (§3)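 Fluorescence polarization assay run at 25 °C for 60 min in 40 mM MOPS pH 7.5, 0.5 mM EDTA, 15 mM MgCl2, 0.15 mg/mL BSA, 1 mM DTT, 0.05% ProClin 200. Contained 15 ng/mL PDE isoform and 100 nM FAM-cGMP or FAM-cAMP according to isoform, with 1% DMSO final. Binding agent added for 1 h at 25 °C; read at […] nm. IC50 from normalized nonlinear dose-response fit.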

[4] = target: cGMP-dependent 3',5'-cyclic phosphodiesterase (Homo sapiens, UniProt O00408); test: Inhibition of recombinant human N-terminal FLAG-tagged PDE2A (2 to 941 residues) expressed in baculovirus infected sf9 cells using FAM-cyclic-3',5-AMP as substrate after 1 hr by fluorescence polarization assay; in short: as §3
[5] = target: Cone cGMP-specific 3',5'-cyclic phosphodiesterase subunit alpha' (Homo sapiens, UniProt P51160); test: Inhibition of full length recombinant human N-terminal GST-tagged PDE6C expressed in baculovirus infected sf9 cells using […] as substrate after 1 hr by fluorescence polarization assay
[6] = target: 3',5'-cyclic-AMP phosphodiesterase 4A (Homo sapiens, UniProt P27815); test: Inhibition of full length recombinant human N-terminal GST-tagged PDE4A1A expressed in baculovirus infected sf9 cells using FAM-cyclic-3',5-AMP as substrate after 1 hr by fluorescence polarization assay
[7] = Stability of the compound in PDE5 enzyme assay condition at 100 uM by HPLC analysis; format: ADME
[8] = target: T1, cGMP-specific 3',5'-cyclic phosphodiesterase (Homo sapiens, UniProt O76074); test: Inhibition of full length recombinant human N-terminal GST-tagged PDE5A1 expressed in baculovirus infected sf9 cells at 100 nM using FAM-cyclic-3',5-GMP as substrate after 1 hr by fluorescence polarization assay relative to control
In short: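 Single-point test at 100 nM, reported as percent inhibition. Human PDE5 at 15 ng/mL with 100 nM FAM-cGMP in MOPS pH 7.5 buffer (MgCl2, EDTA, BSA, DTT), 1% DMSO final, 60 min at 25 °C. Binding agent added for 1 h, then fluorescence polarization read at […] nm.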

[9] = target: T1, cGMP-specific 3',5'-cyclic phosphodiesterase; test: Inhibition of full length recombinant human N-terminal GST-tagged PDE5A1 expressed in baculovirus infected sf9 cells using FAM-cyclic-3',5-GMP as substrate after 1 hr by fluorescence polarization assay
Homo sapiens [10] = organism: Homo sapiens; test: Selectivity index, ratio of IC50 for inhibition of full length recombinant human N-terminal GST-tagged PDE11A4 expressed in baculovirus infected sf9 cells to IC50 for inhibition of full length recombinant human N-terminal GST-tagged PDE5A1 expressed in baculovirus infected sf9 cells
[11] = target: Dual 3',5'-cyclic-AMP and -GMP phosphodiesterase 11A (Homo sapiens, UniProt Q9HCR9); test: Inhibition of full length recombinant human N-terminal GST-tagged PDE11A4 expressed in baculovirus infected sf9 cells using FAM-cyclic-3',5-AMP as substrate after 1 hr by fluorescence polarization assay
[12] = target: Dual specificity calcium/calmodulin-dependent 3',5'-cyclic nucleotide phosphodiesterase 1A (Homo sapiens, UniProt P54750); test: Inhibition of full length recombinant human N-terminal GST-tagged PDE1A expressed in baculovirus infected sf9 cells using FAM-cyclic-3',5-AMP as substrate after 1 hr by fluorescence polarization assay; in short: as §3
Homo sapiens [13] = organism: Homo sapiens; test: Selectivity index, ratio of IC50 for inhibition of full length recombinant human N-terminal GST-tagged PDE6C expressed in baculovirus infected sf9 cells to IC50 for inhibition of full length recombinant human N-terminal GST-tagged PDE5A1 expressed in baculovirus infected sf9 cells
[14] = target: T1, cGMP-specific 3',5'-cyclic phosphodiesterase; test: Inhibition of PDE5 (unknown origin)
Homo sapiens [15] = organism: Homo sapiens; test: Selectivity ratio of Ki for PDE6 (unknown origin) to Ki for PDE5 (unknown origin)
Homo sapiens [16] = organism: Homo sapiens; test: Selectivity ratio of IC50 for PDE6 (unknown origin) to IC50 for PDE5 (unknown origin)
[17] = target: cAMP and cAMP-inhibited cGMP 3',5'-cyclic phosphodiesterase 10A (Homo sapiens, UniProt Q9Y233); test: Inhibition of recombinant human N-terminal GST-tagged PDE10A1 (2 to 789 residues) expressed in baculovirus infected sf9 cells using FAM-cyclic-3',5-AMP as substrate after 1 hr by fluorescence polarization assay; in short: as §3
[18] = target: High affinity cAMP-specific and IBMX-insensitive 3',5'-cyclic phosphodiesterase 8A (Homo sapiens, UniProt O60658); test: Inhibition of full length recombinant human N-terminal GST-tagged PDE8A1 expressed in baculovirus infected sf9 cells using FAM-cyclic-3',5-AMP as substrate after 1 hr by fluorescence polarization assay; in short: as §3
[19] = target: High affinity 3',5'-cyclic-AMP phosphodiesterase 7A (Homo sapiens, UniProt Q13946); test: Inhibition of recombinant human N-terminal GST-tagged PDE7A (122 to end residues) expressed in baculovirus infected sf9 cells using FAM-cyclic-3',5-AMP as substrate after 1 hr by fluorescence polarization assay; in short: as §3
[20] = target: High affinity cGMP-specific 3',5'-cyclic phosphodiesterase 9A (Homo sapiens, UniProt O76083); test: Inhibition of full length recombinant human N-terminal GST-tagged PDE9A2 expressed in baculovirus infected sf9 cells using […] as substrate after 1 hr by fluorescence polarization assay; in short: as §3
Sequence of High affinity cGMP-specific 3',5'-cyclic phosphodiesterase 9A (O76083 whole entry): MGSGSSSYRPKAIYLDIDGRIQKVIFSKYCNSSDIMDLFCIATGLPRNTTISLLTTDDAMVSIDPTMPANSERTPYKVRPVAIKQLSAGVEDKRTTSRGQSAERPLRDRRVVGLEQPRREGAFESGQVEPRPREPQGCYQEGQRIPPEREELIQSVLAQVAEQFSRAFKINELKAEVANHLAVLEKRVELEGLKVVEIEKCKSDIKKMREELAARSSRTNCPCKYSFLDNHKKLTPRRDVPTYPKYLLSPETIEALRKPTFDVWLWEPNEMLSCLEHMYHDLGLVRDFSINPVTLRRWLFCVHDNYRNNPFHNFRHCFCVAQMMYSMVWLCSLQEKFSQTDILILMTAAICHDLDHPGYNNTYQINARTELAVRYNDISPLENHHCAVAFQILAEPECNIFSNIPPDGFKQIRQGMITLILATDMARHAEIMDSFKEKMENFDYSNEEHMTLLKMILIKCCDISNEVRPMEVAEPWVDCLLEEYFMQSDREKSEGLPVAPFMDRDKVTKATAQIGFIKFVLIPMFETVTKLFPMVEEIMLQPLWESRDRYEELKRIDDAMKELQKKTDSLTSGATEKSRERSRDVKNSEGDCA

Sequence of Dual 3',5'-cyclic-AMP and -GMP phosphodiesterase 11A (Q9HCR9 whole entry): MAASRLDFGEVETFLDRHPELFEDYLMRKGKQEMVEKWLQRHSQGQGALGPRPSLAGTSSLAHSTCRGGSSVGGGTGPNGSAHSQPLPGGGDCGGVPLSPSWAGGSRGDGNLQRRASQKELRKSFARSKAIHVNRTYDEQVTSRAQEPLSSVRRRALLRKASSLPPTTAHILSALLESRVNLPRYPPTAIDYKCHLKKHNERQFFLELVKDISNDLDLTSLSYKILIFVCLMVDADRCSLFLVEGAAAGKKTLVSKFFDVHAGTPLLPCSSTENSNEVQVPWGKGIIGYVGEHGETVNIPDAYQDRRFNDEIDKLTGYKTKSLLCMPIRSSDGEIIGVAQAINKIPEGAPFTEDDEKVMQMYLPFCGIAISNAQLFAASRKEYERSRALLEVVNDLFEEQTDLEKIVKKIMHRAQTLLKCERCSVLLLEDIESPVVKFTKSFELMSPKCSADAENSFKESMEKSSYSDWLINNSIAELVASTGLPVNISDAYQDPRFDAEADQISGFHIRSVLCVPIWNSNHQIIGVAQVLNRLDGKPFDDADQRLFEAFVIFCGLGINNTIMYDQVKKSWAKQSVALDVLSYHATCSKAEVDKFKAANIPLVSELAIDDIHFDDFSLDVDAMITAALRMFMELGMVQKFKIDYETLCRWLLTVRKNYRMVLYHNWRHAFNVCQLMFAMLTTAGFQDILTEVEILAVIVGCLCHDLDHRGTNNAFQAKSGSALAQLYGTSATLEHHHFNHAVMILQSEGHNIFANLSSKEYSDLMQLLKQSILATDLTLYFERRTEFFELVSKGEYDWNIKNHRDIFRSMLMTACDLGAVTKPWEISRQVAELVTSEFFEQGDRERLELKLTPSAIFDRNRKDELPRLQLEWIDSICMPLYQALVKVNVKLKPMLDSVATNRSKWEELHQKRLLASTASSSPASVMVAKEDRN
Sequence of Cone cGMP-specific 3',5'-cyclic phosphodiesterase subunit alpha' (P51160 whole entry): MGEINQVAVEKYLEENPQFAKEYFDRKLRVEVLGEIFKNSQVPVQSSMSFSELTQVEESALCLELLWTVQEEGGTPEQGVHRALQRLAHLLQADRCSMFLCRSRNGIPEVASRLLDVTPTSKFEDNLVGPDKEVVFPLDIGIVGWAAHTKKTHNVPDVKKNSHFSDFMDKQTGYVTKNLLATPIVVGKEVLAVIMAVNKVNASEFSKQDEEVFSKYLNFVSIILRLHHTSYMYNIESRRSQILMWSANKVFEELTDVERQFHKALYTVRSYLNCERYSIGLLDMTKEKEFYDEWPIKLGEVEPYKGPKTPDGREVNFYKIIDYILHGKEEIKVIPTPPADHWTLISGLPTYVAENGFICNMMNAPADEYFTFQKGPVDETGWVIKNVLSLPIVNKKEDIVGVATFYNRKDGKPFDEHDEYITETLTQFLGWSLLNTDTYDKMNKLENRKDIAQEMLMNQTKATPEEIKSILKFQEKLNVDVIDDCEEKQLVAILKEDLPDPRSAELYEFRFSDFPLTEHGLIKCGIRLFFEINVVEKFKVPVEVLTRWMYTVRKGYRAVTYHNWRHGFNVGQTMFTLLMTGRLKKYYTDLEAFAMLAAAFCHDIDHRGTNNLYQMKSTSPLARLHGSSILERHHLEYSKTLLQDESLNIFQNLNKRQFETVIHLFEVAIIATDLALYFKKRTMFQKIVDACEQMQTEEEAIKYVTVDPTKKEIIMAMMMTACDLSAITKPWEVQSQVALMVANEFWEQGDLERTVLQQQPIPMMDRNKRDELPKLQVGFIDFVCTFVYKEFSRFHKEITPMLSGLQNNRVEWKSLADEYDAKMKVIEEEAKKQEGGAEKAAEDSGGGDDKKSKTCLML
Sequence of cGMP-inhibited 3',5'-cyclic phosphodiesterase 3B (Q13370 whole entry, canonical isoform): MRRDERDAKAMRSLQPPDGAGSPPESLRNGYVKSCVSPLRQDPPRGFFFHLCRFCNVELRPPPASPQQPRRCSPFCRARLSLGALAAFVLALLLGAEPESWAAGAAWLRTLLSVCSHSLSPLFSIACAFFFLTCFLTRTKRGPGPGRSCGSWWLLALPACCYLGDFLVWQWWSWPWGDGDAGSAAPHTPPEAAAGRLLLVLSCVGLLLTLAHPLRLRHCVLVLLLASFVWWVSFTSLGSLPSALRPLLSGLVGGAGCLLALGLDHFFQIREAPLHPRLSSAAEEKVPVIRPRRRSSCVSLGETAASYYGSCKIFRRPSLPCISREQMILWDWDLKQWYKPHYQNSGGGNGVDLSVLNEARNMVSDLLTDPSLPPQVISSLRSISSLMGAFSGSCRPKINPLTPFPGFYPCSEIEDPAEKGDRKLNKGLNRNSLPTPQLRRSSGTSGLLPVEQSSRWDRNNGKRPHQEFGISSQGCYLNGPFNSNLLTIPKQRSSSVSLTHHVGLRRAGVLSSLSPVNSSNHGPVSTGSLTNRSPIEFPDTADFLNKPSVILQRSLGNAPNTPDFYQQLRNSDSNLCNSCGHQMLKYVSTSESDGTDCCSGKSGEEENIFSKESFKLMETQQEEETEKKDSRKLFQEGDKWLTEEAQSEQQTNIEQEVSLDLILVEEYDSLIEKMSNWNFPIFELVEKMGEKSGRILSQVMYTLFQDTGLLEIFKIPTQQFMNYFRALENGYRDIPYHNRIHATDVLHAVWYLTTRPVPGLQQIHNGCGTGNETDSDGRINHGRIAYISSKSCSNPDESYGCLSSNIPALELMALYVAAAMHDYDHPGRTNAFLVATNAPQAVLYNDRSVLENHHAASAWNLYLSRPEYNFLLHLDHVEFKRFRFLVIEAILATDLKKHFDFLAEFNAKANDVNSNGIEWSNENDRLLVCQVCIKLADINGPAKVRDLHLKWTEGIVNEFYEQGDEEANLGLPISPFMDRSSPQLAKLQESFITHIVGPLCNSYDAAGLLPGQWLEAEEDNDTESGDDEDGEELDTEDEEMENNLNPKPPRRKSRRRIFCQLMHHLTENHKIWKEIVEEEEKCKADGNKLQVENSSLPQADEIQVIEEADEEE
Sequence of Dual specificity calcium/calmodulin-dependent 3',5'-cyclic nucleotide phosphodiesterase 1A (P54750 whole entry): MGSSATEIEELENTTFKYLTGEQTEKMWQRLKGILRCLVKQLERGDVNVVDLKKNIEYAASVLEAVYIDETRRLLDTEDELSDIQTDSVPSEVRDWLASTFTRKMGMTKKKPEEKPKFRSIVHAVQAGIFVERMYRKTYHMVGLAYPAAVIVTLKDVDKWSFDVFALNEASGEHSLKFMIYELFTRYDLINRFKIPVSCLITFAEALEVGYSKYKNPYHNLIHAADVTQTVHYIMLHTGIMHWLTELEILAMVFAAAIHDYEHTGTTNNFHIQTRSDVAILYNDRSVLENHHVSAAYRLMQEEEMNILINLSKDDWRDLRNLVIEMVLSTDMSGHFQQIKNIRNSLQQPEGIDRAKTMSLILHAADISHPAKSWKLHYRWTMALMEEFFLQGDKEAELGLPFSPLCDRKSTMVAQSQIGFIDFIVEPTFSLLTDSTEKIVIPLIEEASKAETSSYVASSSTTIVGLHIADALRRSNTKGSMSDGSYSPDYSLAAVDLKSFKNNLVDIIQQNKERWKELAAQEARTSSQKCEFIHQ
Sequence of cGMP-dependent 3',5'-cyclic phosphodiesterase (O00408 whole entry, the tested form may be a part): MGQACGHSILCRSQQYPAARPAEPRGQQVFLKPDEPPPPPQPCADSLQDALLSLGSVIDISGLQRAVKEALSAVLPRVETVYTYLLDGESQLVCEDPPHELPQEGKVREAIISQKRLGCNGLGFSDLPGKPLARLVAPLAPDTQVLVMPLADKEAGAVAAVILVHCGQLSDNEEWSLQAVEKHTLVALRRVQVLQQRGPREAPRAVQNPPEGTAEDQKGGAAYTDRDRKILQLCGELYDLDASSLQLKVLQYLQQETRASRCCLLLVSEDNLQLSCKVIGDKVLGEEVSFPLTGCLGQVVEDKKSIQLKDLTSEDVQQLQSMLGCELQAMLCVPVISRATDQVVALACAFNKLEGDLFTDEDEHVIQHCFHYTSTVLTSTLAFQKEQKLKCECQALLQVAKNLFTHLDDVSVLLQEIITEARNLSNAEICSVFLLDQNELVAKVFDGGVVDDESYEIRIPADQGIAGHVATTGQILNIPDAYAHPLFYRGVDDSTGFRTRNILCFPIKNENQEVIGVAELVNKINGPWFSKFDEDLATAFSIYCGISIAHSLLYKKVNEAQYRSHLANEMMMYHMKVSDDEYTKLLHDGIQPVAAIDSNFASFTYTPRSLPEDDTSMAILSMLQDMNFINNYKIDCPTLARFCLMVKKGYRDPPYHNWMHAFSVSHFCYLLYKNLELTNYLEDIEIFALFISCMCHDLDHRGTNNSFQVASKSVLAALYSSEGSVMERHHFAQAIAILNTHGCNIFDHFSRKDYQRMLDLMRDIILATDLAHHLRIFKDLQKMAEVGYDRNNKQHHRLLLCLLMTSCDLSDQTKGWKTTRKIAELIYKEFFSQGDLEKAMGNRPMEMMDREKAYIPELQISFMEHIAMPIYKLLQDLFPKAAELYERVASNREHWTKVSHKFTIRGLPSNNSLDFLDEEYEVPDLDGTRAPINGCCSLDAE

percent relaxation [1] | EC50 [2] [nM] | IC50 [3] [nM] | IC50 [4] [nM] | IC50 [5] [nM] | IC50 [6] [nM] | inhibition [8] [%] | IC50 [9] [nM] | IC50 [11] [nM] | IC50 [12] [nM] | SMILES | Ratio IC50 (Homo sapiens [10]) | Ratio IC50 (Homo sapiens [13]) | other results
Dose-dependent effect | 725 | > 20000 | > 20000 | > 1000 | > 10000 | 98.4 | 12.7 | 119 | > 20000 | CCc1ccc([C@@H]2c3[nH]c4ccccc4c3C[C@@H]3C(=O)N(C)CC(=O)N23)o1 | 9 | > 79 | Stability [7]: Stable
Dose-dependent effect | 225 | > 20000 | > 20000 | > 1000 | > 10000 | 85.8 | 8.44 | 99 | > 20000 | CCc1ccc([C@@H]2c3[nH]c4ccccc4c3C[C@@H]3C(=O)N(CC)C(=O)N23)o1 | 12 | > 118 | –
Dose-dependent effect | 191 | > 20000 | > 20000 | 62 | > 10000 | 85.4 | 10.5 | 4 | > 20000 | CCN1C(=O)[C@@H]2Cc3c([nH]c4ccccc34)[C@@H](c3ccc(C)o3)N2C1=O | 0.4 | 6 | –
Dose-dependent effect | 55 | > 20000 | > 20000 | 136 | > 10000 | 99.2 | 7.2 | 219 | > 20000 | CN1CC(=O)N2[C@H](c3ccc(Br)s3)c3[nH]c4ccccc4c3C[C@@H]2C1=O | 30 | 19 | –
Dose-dependent effect | 71 | > 20000 | > 20000 | > 1000 | > 10000 | 96 | 8.68 | 173 | > 20000 | Cc1ccc([C@@H]2c3[nH]c4ccccc4c3C[C@@H]3C(=O)N(C)CC(=O)N23)s1 | 20 | > 115 | –
– | – | – | – | – | – | 47.8 | 227 | – | – | CCNC(=O)c1cc2c([nH]c3ccccc32)c(-c2ccc(CC)s2)n1 | – | – | Stability [7]: Stable
– | 78 | > 10000 | > 10000 | – | – | – | – | – | > 10000 | CN1CC(=O)N2[C@H](c3ccc4c(c3)OCO4)c3[nH]c4ccccc4c3C[C@@H]2C1=O | – | – | IC50 [17]: > 10000 nM; IC50 [18]: > 10000 nM; IC50 [19]: > 10000 nM; IC50 [20]: > 10000 nM
– | – | – | – | – | – | 25.2 | – | – | – | CCc1ccc(C(=O)c2[nH]c3ccccc3c2CCNc2ccc(-c3ccccn3)cn2)s1 | – | – | Stability [7]: Stable
– | – | – | – | – | – | 46.1 | – | – | – | CCNC(=O)N1[C@H](c2ccc(CC)o2)c2[nH]c3ccccc3c2C[C@@H]1C(=O)OC | – | – | Stability [7]: Stable

Continued, molecule first:

SMILES | percent relaxation [1] | EC50 [2] [nM] | IC50 [3] [nM] | IC50 [4] [nM] | IC50 [5] [nM] | IC50 [6] [nM] | inhibition [8] [%] | IC50 [9] [nM] | IC50 [11] [nM] | IC50 [12] [nM] | Ratio IC50 (Homo sapiens [10]) | Ratio IC50 (Homo sapiens [13]) | other results
c1ccc(CNc2ncnc3sc4c(c23)CCCCC4)cc1 | – | – | – | – | – | – | – | – | – | – | – | – | IC50 [14]: 190 nM
COc1ccc(CNc2nc(N3CCC[C@H]3CO)ncc2C(=O)NCc2ncccn2)cc1Cl | – | – | – | – | – | – | – | – | – | – | – | – | Ratio Ki (Homo sapiens [15]): 1000
CCc1ccc(C2c3[nH]c4ccccc4c(=O)c3CN2c2ncc(-c3ccccn3)cn2)o1 (stereo unspecified) | – | – | – | – | – | – | – | – | – | – | – | – | IC50 [14]: 0.53 nM; Ratio IC50 (Homo sapiens [16]): 4
CC(C)(C)Oc1ccc(Cc2[nH]c(-c3ccco3)c3c(=O)c4ccccc4oc23)cc1 | – | – | – | – | – | – | – | – | – | – | – | – | IC50 [14]: 240 nM
COc1ccc(-c2cnc(N3CC(=O)c4c([nH]c5ccccc45)C3c3ccc4c(c3)OCO4)nc2)cc1OC (racemic) | – | – | – | – | – | – | – | – | – | – | – | – | Ki [14]: 8 nM
CCc1ccc([C@@H]2c3[nH]c4ccccc4c3C[C@H]3C(=O)N(CC)C(=O)N23)s1 | Dose-dependent effect | 58 | > 20000 | > 20000 | 56 | > 10000 | 94.1 | 5.24 | > 1000 | > 20000 | > 190 | 11 | Stability [7]: Stable
CN1CCN(C(=O)c2ccc(-c3ccc(C(=O)N4CCc5c([nH]c6ccccc56)C4c4ccc5c(c4)OCO5)o3)cc2)CC1 (racemic) | – | – | – | – | – | – | – | – | – | – | – | – | Ratio Ki (Homo sapiens [15]): 187; Ki [14]: 8 nM
COc1ccc(CN=c2[nH]c(N3CCC[C@H]3CO)ncc2C(=O)NCc2ncccn2)cc1Cl | – | – | – | – | – | – | – | – | – | – | – | – | Ki [14]: 5 nM
CCN1C(=O)[C@@H]2Cc3c([nH]c4ccccc34)[C@@H](c3ccc(Br)s3)N2C1=O | – | – | – | – | – | – | – | – | – | – | – | – | IC50 [14]: 160 nM
CCc1ccc([C@@H]2c3[nH]c4ccccc4c3C[C@@H]3C(=O)N(CC)C(=O)N23)s1 | Dose-dependent effect | 103 | > 20000 | > 20000 | > 1000 | > 10000 | 91.4 | 7.02 | 169 | > 20000 | 24 | > 142 | –
CCc1ccc(C2c3[nH]c4ccccc4c3CCN2c2ccc(-c3ccccn3)cn2)s1 (stereo unspecified) | – | – | – | – | – | – | – | – | – | – | – | – | IC50 [14]: 86 nM
CCc1ccc(C2c3[nH]c4ccccc4c3C(=O)CN2c2ncc(-c3ccc(OC)c(OC)c3)cn2)o1 (stereo unspecified) | – | – | – | – | 288 | – | 73.3 | 52.5 | 634 | – | 12 | 5 | Stability [7]: Stable
CCCCCN1C(=O)[C@@H]2Cc3c([nH]c4ccccc34)[C@@H](c3ccc(Br)s3)N2C1=O | – | – | – | – | – | – | – | – | – | – | – | – | IC50 [14]: 170 nM
CCc1ccc(C2c3[nH]c4ccccc4c(=O)c3CN2c2ncc(-c3ccccn3)cn2)s1 (stereo unspecified) | – | – | – | – | – | – | – | – | – | – | – | – | Ratio IC50 (Homo sapiens [16]): 8
